The nature of series [1]: Hemolytic activity in rabbit RBC at 100 ug/mL after 3 hrs by colorimetric assay relative to control. Type of series: ADME, cell-based, Oryctolagus cuniculus, Erythrocyte. Conditions: rabbit red blood cells (RBC), read-out: Activity. In a few lines: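 Rabbit whole blood diluted 0.1 mL in 0.9 mL PBS, incubated with test compound at 37 °C for 3 h, then centrifuged at 3800 rpm for 15 min. Supernatant mixed with Drabkin's reagent for 15 min, cyanmethemoglobin read at 540 nm against a hemoglobin standard curve. Compound absorbance at 540 nm subtracted. Saline served as negative control, distilled water as positive.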

The subject of series [2] is MCF7. The series is described as follows: Anticancer activity against wild-type human MCF7 cells assessed as cell viability at 1 ug/mL after 24 hrs by MTT assay relative to control. The series is classed as functional. To be noted: MCF7, 24 h, read-out: Activity. In a few lines: (§1)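 MCF-7 cells grown in low-glucose DMEM with 10% FBS plus antibiotic/antimycotic. Seeded at 2×10^3 cells/well, incubated 24 h at 37 °C in humidified 5% CO2, then exposed to test compounds for 24 h. Cells washed with PBS, given MTT for 4 h at 37 °C, formazan dissolved in DMSO, absorbance read at 570 nm. Viability taken as the ratio of treated to blank.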
(Formazan colour is commonly taken as a measure of viable cells.)

Series [3] relates to MCF7. The series is described as follows: Anticancer activity against wild-type human MCF7 cells assessed as cell viability at 0.001 ug/mL after 24 hrs by MTT assay relative to control. The series is classed as functional. Conditions: MCF7, 24 h, read-out: Activity. In a few lines:
as §1

In series [4] the test system is MCF7. The series can be described thus: Anticancer activity against wild-type human MCF7 cells assessed as cell viability at 0.1 ug/mL after 24 hrs by MTT assay relative to control. The series is classed as functional. Conditions: MCF7, 24 h, read-out: Activity. In a few lines: as §1
The subject of series [5] is MCF7. The series is described as follows: Anticancer activity against wild-type human MCF7 cells assessed as cell viability at 0.01 ug/mL after 24 hrs by MTT assay relative to control. The series is classed as functional. To be noted: MCF7, 24 h, read-out: Activity. In a few lines:
as §1

The subject of series [6] is DNA. The series is described as follows: Binding affinity to calf thymus DNA assessed as hypochromicity by UV-vis spectroscopic analysis relative to control. Type of series: nucleic-acid assay. Further details: concentration or dose not given beside the values. To be noted: Bos taurus. In a few lines: (§2)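 Ct-DNA stock in tris–HCl pH 7.2–7.3, stored at 4 °C, used within 4 days; A260/A280 ≥1.8. DNA concentration from ε260 6600 M⁻¹ cm⁻¹. Compound dissolved in methanol (2.0×10^-4 M) and titrated with DNA (0.3–2.1 ×10^-4) in tris–HCl, UV–vis spectra recorded after each addition. Kb from modified Benesi–Hildebrand (Wolfe) equation.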

The test system of series [7] is DNA. The series can be described thus: Binding affinity to calf thymus DNA by Benessi-Hilderbrand equation. The series is classed as nucleic-acid assay. To be noted: Bos taurus. In a few lines: as §2
Series [8] has as its system MCF7. The series is described as follows: Anticancer activity against wild-type human MCF7 cells assessed as cell viability at 0.0001 ug/mL after 24 hrs by MTT assay relative to control. The series is classed as functional. Conditions: MCF7, 24 h, read-out: Activity. Put shortly:
as §1

The values below come from ChEMBL document CHEMBL2396575, “Curcumin-I Knoevenagel's condensates and their Schiff's bases as anticancer agents: synthesis, pharmacological and simulation studies” (Bioorg Med Chem, 2013).

Turning to `O=Cc1cn(-c2ccccc2)nc1-c1ccc([N+](=O)[O-])cc1`, the hemolysis at 3 h, 100 ug/mL in series [1] was 7%. Moreover, in the series with MCF7 [2], the viability at 1 µg/mL amounted to 80%. Further, in the series with MCF7 [3], the viability at 0.001 µg/mL was 97%. For the same compound, the viability at 0.1 µg/mL with MCF7 [4] stood at 96%. For the same compound, the viability at 0.01 µg/mL in the series on MCF7 [5] came to 86%. In addition, in the series on DNA [6], the Activity worked out at 7.7%. Also, the Kb with DNA [7] turned out to be 1.9 ×10³ /M. For the same compound, the viability at 0.0001 µg/mL with MCF7 [8] amounted to 106%.
Consider `COc1cc(/C=C/C(=N\NC(N)=O)C(=Cc2cn(-c3ccccc3)nc2-c2ccc([N+](=O)[O-])cc2)C(/C=C/c2ccc(O)c(OC)c2)=N/NC(N)=O)ccc1O`, for which the hemolysis at 3 h, 100 ug/mL in series [1] stood at 11%. The viability at 1 µg/mL in the series on MCF7 [2] turned out to be 98%. In addition, the viability at 0.001 µg/mL with MCF7 [3] came out at 105%. In addition, in the series on MCF7 [4], the viability at 0.1 µg/mL worked out at 92%. Further, the viability at 0.01 µg/mL in the series with MCF7 [5] worked out at 95%. For the same compound, the Activity with DNA [6] amounted to 8%. Besides, the Kb with DNA [7] was determined as 2.6 ×10⁴ /M. The viability at 0.0001 µg/mL in the series on MCF7 [8] worked out at 110%.
Regarding `O=Cc1cn(-c2ccccc2)nc1-c1ccc(Cl)cc1`, the hemolysis at 3 h, 100 ug/mL in series [1] came to 9%. In the series with MCF7 [2], the viability at 1 µg/mL was 59%. For the same compound, the viability at 0.001 µg/mL with MCF7 [3] is 98%. Also, the viability at 0.1 µg/mL with MCF7 [4] turned out to be 90%. Besides, the viability at 0.01 µg/mL in the series on MCF7 [5] stood at 98%. Moreover, the Activity in the series with DNA [6] was found to be 5.6%. The Kb in the series on DNA [7] is 7.6 ×10⁴ /M. Further, the viability at 0.0001 µg/mL in the series on MCF7 [8] came to 100%.
On to `COc1cc(/C=C/C(=O)C(=Cc2cn(-c3ccccc3)nc2-c2ccc([N+](=O)[O-])cc2)C(=O)/C=C/c2ccc(O)c(OC)c2)ccc1O`, for which, in series [1], the hemolysis at 3 h, 100 ug/mL was determined as 10%. For the same compound, the viability at 1 µg/mL with MCF7 [2] is 90%. Also, the viability at 0.001 µg/mL with MCF7 [3] stood at 98%. Also, the viability at 0.1 µg/mL in the series with MCF7 [4] stood at 92%. Further, the viability at 0.01 µg/mL in the series on MCF7 [5] was 95%. In the series with DNA [6], the Activity stood at 12.3%. The compound also had a Kb in the series with DNA [7] of 1.4 ×10⁴ /M. The viability at 0.0001 µg/mL with MCF7 [8] turned out to be 98%.
For `COc1cc(/C=C/C(=N\NC(N)=O)C(=Cc2cn(-c3ccccc3)nc2-c2cccc([N+](=O)[O-])c2)C(/C=C/c2ccc(O)c(OC)c2)=N/NC(N)=O)ccc1O`, the hemolysis at 3 h, 100 ug/mL in series [1] worked out at 16%. Moreover, the viability at 1 µg/mL with MCF7 [2] was determined as 67%. In addition, the viability at 0.001 µg/mL with MCF7 [3] came to 89%. Also, the viability at 0.1 µg/mL in the series on MCF7 [4] worked out at 68%. For the same compound, the viability at 0.01 µg/mL in the series with MCF7 [5] was found to be 86%. In addition, the Activity with DNA [6] came out at 9%. Further, the Kb with DNA [7] stood at 9.1 ×10⁴ /M. For the same compound, the viability at 0.0001 µg/mL with MCF7 [8] is 91%.
Regarding `COc1cc(/C=C/C(=O)C(=Cc2cn(-c3ccccc3)nc2-c2ccccc2O)C(=O)/C=C/c2ccc(O)c(OC)c2)ccc1O`, in series [1], the hemolysis at 3 h, 100 ug/mL was determined as 20%. Further, the viability at 1 µg/mL in the series on MCF7 [2] came out at 88%. Besides, the viability at 0.001 µg/mL in the series on MCF7 [3] is 97%. Also, in the series with MCF7 [4], the viability at 0.1 µg/mL was 91%. The viability at 0.01 µg/mL with MCF7 [5] turned out to be 93%. Moreover, the Activity with DNA [6] came to 13%. The Kb in the series on DNA [7] is 2.1 ×10⁴ /M. Further, the viability at 0.0001 µg/mL in the series on MCF7 [8] was found to be 100%.
Take `COc1cc(/C=C/C(=O)C(=Cc2cn(-c3ccccc3)nc2-c2cccc([N+](=O)[O-])c2)C(=O)/C=C/c2ccc(O)c(OC)c2)ccc1O`: the hemolysis at 3 h, 100 ug/mL in series [1] is 14%. The viability at 1 µg/mL in the series on MCF7 [2] stood at 70%. In addition, in the series on MCF7 [3], the viability at 0.001 µg/mL was 96%. Further, the viability at 0.1 µg/mL in the series on MCF7 [4] is 85%. For the same compound, in the series on MCF7 [5], the viability at 0.01 µg/mL came out at 88%. In the series with DNA [6], the Activity is 29%. In addition, the Kb in the series with DNA [7] was determined as 9.4 ×10⁴ /M. In addition, in the series with MCF7 [8], the viability at 0.0001 µg/mL was determined as 99%.
`COc1cc(/C=C/C(=O)C(=Cc2cn(-c3ccccc3)nc2-c2ccc(Cl)cc2)C(=O)/C=C/c2ccc(O)c(OC)c2)ccc1O`: the hemolysis at 3 h, 100 ug/mL in series [1] turned out to be 16%. Further, in the series on MCF7 [2], the viability at 1 µg/mL was found to be 65%. Moreover, the viability at 0.001 µg/mL in the series on MCF7 [3] is 81%. The viability at 0.1 µg/mL with MCF7 [4] was determined as 72%. Besides, the viability at 0.01 µg/mL in the series on MCF7 [5] came to 75%. Further, in the series on DNA [6], the Activity was determined as 8.1%. In the series with DNA [7], this compound had a Kb of 7.8 ×10⁵ /M. Moreover, the viability at 0.0001 µg/mL in the series with MCF7 [8] was 95%.
Take `O=Cc1cn(-c2ccccc2)nc1-c1cccc([N+](=O)[O-])c1`: the hemolysis at 3 h, 100 ug/mL in series [1] is 10%. For the same compound, the viability at 1 µg/mL in the series with MCF7 [2] worked out at 75%. Moreover, in the series on MCF7 [3], the viability at 0.001 µg/mL worked out at 89%. The viability at 0.1 µg/mL in the series with MCF7 [4] was 86%. Further, the viability at 0.01 µg/mL in the series with MCF7 [5] stood at 89%. In addition, the Activity with DNA [6] came out at 5.2%. The compound also came in with a Kb in the series on DNA [7] of 2.5 ×10³ /M. Further, the viability at 0.0001 µg/mL in the series with MCF7 [8] worked out at 89%.
For the compound `COc1cc(/C=C/C(=N\NC(N)=O)C(=Cc2cn(-c3ccccc3)nc2-c2ccccc2O)C(/C=C/c2ccc(O)c(OC)c2)=N/NC(N)=O)ccc1O`, in series [1], the hemolysis at 3 h, 100 ug/mL worked out at 25%. In addition, the viability at 1 µg/mL in the series on MCF7 [2] came out at 87%. Also, the viability at 0.001 µg/mL in the series on MCF7 [3] is 91%. Moreover, in the series with MCF7 [4], the viability at 0.1 µg/mL amounted to 86%. Moreover, in the series with MCF7 [5], the viability at 0.01 µg/mL was 91%. In addition, in the series on DNA [6], the Activity stood at 10%. This compound registered a Kb in the series on DNA [7] of 3 ×10⁴ /M. The viability at 0.0001 µg/mL with MCF7 [8] came to 92%.
Turning to `COc1cccc2c1C(=O)c1c(O)c3c(c(O)c1C2=O)C[C@@](O)(C(=O)CO)C[C@@H]3O[C@H]1C[C@H](N)[C@H](O)[C@H](C)O1` [DOXORUBICIN], the hemolysis at 3 h, 100 ug/mL in series [1] amounted to 42%.
Consider `O=Cc1cn(-c2ccccc2)nc1-c1ccccc1O`, for which, in series [1], the hemolysis at 3 h, 100 ug/mL was found to be 18%. Besides, the viability at 1 µg/mL with MCF7 [2] came to 79%. For the same compound, the viability at 0.001 µg/mL in the series on MCF7 [3] came to 97%. The viability at 0.1 µg/mL in the series on MCF7 [4] turned out to be 73%. Further, the viability at 0.01 µg/mL in the series with MCF7 [5] stood at 92%. Further, the Activity in the series with DNA [6] came to 6.2%. Besides, in the series on DNA [7], the Kb amounted to 1.4 ×10³ /M. The viability at 0.0001 µg/mL in the series on MCF7 [8] came out at 96%.
Turning to `COc1cc(/C=C/C(=N\NC(N)=O)C(=Cc2cn(-c3ccccc3)nc2-c2ccc(Cl)cc2)C(/C=C/c2ccc(O)c(OC)c2)=N/NC(N)=O)ccc1O`, the hemolysis at 3 h, 100 ug/mL in series [1] stood at 17%. Further, the viability at 1 µg/mL with MCF7 [2] came out at 74%. For the same compound, the viability at 0.001 µg/mL in the series on MCF7 [3] amounted to 81%. Further, in the series with MCF7 [4], the viability at 0.1 µg/mL came to 78%. In addition, the viability at 0.01 µg/mL in the series on MCF7 [5] is 81%. In the series on DNA [6], the Activity came out at 11%. In the series with DNA [7], this compound came in with a Kb of 8.1 ×10⁵ /M. In the series on MCF7 [8], the viability at 0.0001 µg/mL turned out to be 87%.
